Test results taken from ChEMBL document CHEMBL1153430 (J Med Chem, 2009).

Biological target: T1, Voltage-gated L-type calcium channel (Rattus norvegicus, UniProt P22002+Q02485+P27732)
Assay: Inhibition of L-type calcium channel in Wistar rat tail artery smooth muscle cells assessed as blockade of barium[…] current by whole cell patch-clamp assay
Conditions: not given; call rule not given here
How it was run: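 Single smooth muscle cells isolated from rat tail main artery. Peak barium current through L-type channels [I_Ba(L)] recorded under cumulative concentrations, reported as percent inhibition.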

SMILES | IC50
CC1=CSC(O)(c2ccc(Br)cc2)c2noc(=O)n21 (centres undefined) | 33360 nM
CS/C=C(/C)n1c(C(=O)c2ccc(Br)cc2)noc1=O | 25210 nM

Same assay, conditions: rat

SMILES | Activity
CC1=CSC(O)(c2ccc(Br)cc2)c2noc(=O)n21 (centres undefined) | Dose-dependent effect
CS/C=C(/C)n1c(C(=O)c2ccc(Br)cc2)noc1=O | Dose-dependent effect

Tested on: Heart
Assay: Effect on cardiac activity in guinea pig spontaneously beating heart assessed as change in heart rate at 1 uM relative to control
Assay type: functional, Cavia porcellus
Conditions: not given
How it was run: (§1)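 Isolated perfused, spontaneously beating guinea pig heart. Readouts: +(dP/dt)max (maximal rate of rise of left ventricular pressure), heart rate from ECG, coronary perfusion pressure, PR interval. Given as percent change from basal at the highest concentration tested (1 µM), mean ± SEM. pEC50 taken from log concentration-response curves, n = 4-6.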

SMILES | Activity
CCOC1(c2ccc(Br)cc2)SC=C(C)n2c1noc2=O (centres undefined) | -14%
C/C(=C/[S][Ag])n1c(C(=O)c2ccc(Br)cc2)coc1=O | -4%

Tested on: not listed separately
Assay: Negative inotropic activity in guinea pig left atrium assessed as decrease in atrial tension
Assay type: functional, tissue-based
Conditions: Cavia porcellus, Cardiac atrium

SMILES | EC50
COc1ccc(C2(O)SC=C(C)n3c2noc3=O)cc1 (centres undefined) | 320 nM
CC1=CSC(O)(c2ccc(Cl)cc2)c2noc(=O)n21 (centres undefined) | 800 nM
CCOC1(c2ccc(Br)cc2)SC=C(C)n2c1noc2=O (centres undefined) | 40 nM
CC1=CSC(O)(c2ccccc2)c2noc(=O)n21 (centres undefined) | 230 nM
CC1=CSC(O)(c2ccc(Br)cc2)c2noc(=O)n21 (centres undefined) | 320 nM
CCCS/C=C(/C)n1c(C(=O)c2ccc(Cl)cc2)noc1=O | 2190 nM
C/C(=C/Sc1sc([N+](=O)[O-])cc1[N+](=O)[O-])n1c(C(=O)c2ccc(Br)cc2)noc1=O | 730 nM
CCCCCCCCCS/C=C(/C)n1c(C(=O)c2ccc(Br)cc2)noc1=O | 1030 nM
C/C(=C/SCC(C)C)n1c(C(=O)c2ccc(Br)cc2)noc1=O | 910 nM
C=CCS/C=C(/C)n1c(C(=O)c2ccc(Cl)cc2)noc1=O | 1350 nM
C/C(=C/[S+](C)[O-])n1c(C(=O)c2ccc(Cl)cc2)noc1=O (centres undefined) | 210 nM
CCCCCCCCCS/C=C(/C)n1c(C(=O)c2ccc(Cl)cc2)noc1=O | 670 nM
CS/C=C(/C)n1c(C(=O)c2ccc(Br)cc2)noc1=O | 410 nM

Tested on: Heart
Assay: Effect on cardiac activity in guinea pig spontaneously beating heart assessed as change in atrioventricular conduction time at 1 uM relative to control
Assay type: functional, Cavia porcellus
Conditions: not given
How it was run: as §1

SMILES | Activity
CCOC1(c2ccc(Br)cc2)SC=C(C)n2c1noc2=O (centres undefined) | 32%
C/C(=C/[S][Ag])n1c(C(=O)c2ccc(Br)cc2)coc1=O | 30%

Tested on: Aorta
Assay: Vasorelaxant activity in potassium-depolarized guinea pig thoracic aorta assessed as inhibition of calcium-induced contraction at 50 uM
Assay type: functional, Cavia porcellus
Parameters: scale not given: the % may be the effect or the level left
Conditions: not given

SMILES | Activity
COc1ccc(C2(O)SC=C(C)n3c2noc3=O)cc1 (centres undefined) | 12%
CC1=CSC(O)(c2ccc(Cl)cc2)c2noc(=O)n21 (centres undefined) | 26%
CCOC1(c2ccc(Br)cc2)SC=C(C)n2c1noc2=O (centres undefined) | 19%
CC1=CSC(O)(c2ccccc2)c2noc(=O)n21 (centres undefined) | 4%
CC1=CSC(O)(c2ccc(Br)cc2)c2noc(=O)n21 (centres undefined) | 12%
C/C(=C/Sc1sc([N+](=O)[O-])cc1[N+](=O)[O-])n1c(C(=O)c2ccc(Br)cc2)noc1=O | 32%

Tested on: not listed separately
Assay: Negative inotropic activity in guinea pig left atrium assessed as decrease in atrial tension at 5 uM relative to control
Assay type: functional, Cavia porcellus, Cardiac atrium
Parameters: scale not given: the % may be the effect or the level left
Conditions: not given
How it was run: (§2)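 Guinea pig isolated atria, compound given at increasing doses. Left atrium driven at 1 Hz: percent decrease in developed tension (inotropy, EC50). Spontaneously beating right atrium: percent decrease in rate (chronotropy, EC30). Probit analysis (Litchfield-Wilcoxon), n = 6-7. Potencies not calculated when maximal effect <50%.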

SMILES | Activity
C/C(=C/Sc1sc([N+](=O)[O-])cc1[N+](=O)[O-])n1c(C(=O)c2ccc(Br)cc2)noc1=O | 85%

Tested on: not listed separately
Assay: Negative inotropic activity in guinea pig left atrium assessed as decrease in atrial tension at 10 uM relative to control
Assay type: functional, Cavia porcellus, Cardiac atrium
Parameters: scale not given: the % may be the effect or the level left
Conditions: not given
How it was run: as §2

SMILES | Activity
CC1=CSC(O)(c2ccc(Cl)cc2)c2noc(=O)n21 (centres undefined) | 80%
CC1=CSC(O)(c2ccccc2)c2noc(=O)n21 (centres undefined) | 95%
CCCCCCCCCS/C=C(/C)n1c(C(=O)c2ccc(Cl)cc2)noc1=O | 84%

Tested on: not listed separately
Assay: Negative chronotropic activity in guinea pig spontaneously beating right atrium assessed as decrease in atrial rate at 100 uM relative to control
Assay type: functional, Cavia porcellus, Cardiac atrium
Parameters: scale not given: the % may be the effect or the level left
Conditions: not given
How it was run: as §2

SMILES | Activity
CCCCCCCCCS/C=C(/C)n1c(C(=O)c2ccc(Br)cc2)noc1=O | 3%
C/C(=C/SCC(C)C)n1c(C(=O)c2ccc(Br)cc2)noc1=O | 16%
C/C(=C/[S+](C)[O-])n1c(C(=O)c2ccc(Cl)cc2)noc1=O (centres undefined) | 4%
CCCCCCCCCS/C=C(/C)n1c(C(=O)c2ccc(Cl)cc2)noc1=O | 2%

Tested on: Aorta
Assay: Vasorelaxant activity in potassium-depolarized guinea pig thoracic aorta assessed as inhibition of calcium-induced contraction
Assay type: functional, Cavia porcellus
Parameters: scale not given: the % may be the effect or the level left
Conditions: not given

SMILES | Activity
CC1=CSC(O)(c2ccc(Cl)cc2)c2noc(=O)n21 (centres undefined) | <30%
CC1=CSC(O)(c2ccc(Br)cc2)c2noc(=O)n21 (centres undefined) | <30%
C/C(=C/[S][Ag])n1c(C(=O)c2ccc(Br)cc2)coc1=O | <30%

Biological target: T1, Voltage-gated L-type calcium channel
Assay: Displacement of [3H]diltiazem from L-type calcium channel in Sprague-Dawley rat cardiac myocytes by liquid scintillation counting
Assay type: cell-based
Conditions: not given

SMILES | Ki
CC1=CSC(O)(c2ccc(Br)cc2)c2noc(=O)n21 (centres undefined) | 290 nM
CS/C=C(/C)n1c(C(=O)c2ccc(Br)cc2)noc1=O | 490 nM

Same assay, conditions: rat

SMILES | Activity
CC1=CSC(O)(c2ccc(Br)cc2)c2noc(=O)n21 (centres undefined) | Dose-dependent effect
CS/C=C(/C)n1c(C(=O)c2ccc(Br)cc2)noc1=O | Dose-dependent effect

Tested on: not listed separately
Assay: Negative chronotropic activity in guinea pig spontaneously beating right atrium assessed as decrease in atrial rate at 50 uM relative to control
Assay type: functional, Cavia porcellus, Cardiac atrium
Parameters: scale not given: the % may be the effect or the level left
Conditions: not given
How it was run: as §2

SMILES | Activity
COc1ccc(C2(O)SC=C(C)n3c2noc3=O)cc1 (centres undefined) | 18%
CC1=CSC(O)(c2ccc(Cl)cc2)c2noc(=O)n21 (centres undefined) | 18%
CC1=CSC(O)(c2ccccc2)c2noc(=O)n21 (centres undefined) | 14%
CC1=CSC(O)(c2ccc(Br)cc2)c2noc(=O)n21 (centres undefined) | 18%
CCCS/C=C(/C)n1c(C(=O)c2ccc(Cl)cc2)noc1=O | 17%

Tested on: not listed separately
Assay: Negative inotropic activity in guinea pig left atrium assessed as decrease in atrial tension at 1 uM relative to control
Assay type: functional, Cavia porcellus, Cardiac atrium
Parameters: scale not given: the % may be the effect or the level left
Conditions: not given

SMILES | Activity
C/C(=C/[S][Ag])n1c(C(=O)c2ccc(Br)cc2)coc1=O | 32%
CS/C=C(/C)n1c(C(=O)c2ccc(Br)cc2)noc1=O | <50%

Tested on: not listed separately
Assay: Negative inotropic activity in guinea pig left atrium assessed as decrease in atrial tension at 50 uM relative to control
Assay type: functional, Cavia porcellus, Cardiac atrium
Parameters: scale not given: the % may be the effect or the level left
Conditions: not given

SMILES | Activity
COc1ccc(C2(O)SC=C(C)n3c2noc3=O)cc1 (centres undefined) | 97%
CCOC1(c2ccc(Br)cc2)SC=C(C)n2c1noc2=O (centres undefined) | 77%
CC1=CSC(O)(c2ccc(Br)cc2)c2noc(=O)n21 (centres undefined) | 97%
C/C(=C/[S+](C)[O-])n1c(C(=O)c2ccc(Cl)cc2)noc1=O (centres undefined) | 71%
CS/C=C(/C)n1c(C(=O)c2ccc(Br)cc2)noc1=O | 95%

Biological target: T1, Voltage-gated L-type calcium channel
Assay: Inhibition of L-type calcium channel in Wistar rat tail artery smooth muscle cells assessed as blockade of barium[…] current at 10 uM by whole cell patch-clamp assay
Conditions: not given
How it was run: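 Single smooth muscle cells isolated from rat tail main artery. Peak barium current through L-type channels [I_Ba(L)] recorded under cumulative concentrations, reported as percent inhibition. IC50 from log concentration-response curves, mean ± SEM, n = 4.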

SMILES | Activity
CC1=CSC(O)(c2ccc(Br)cc2)c2noc(=O)n21 (centres undefined) | Not Active
CS/C=C(/C)n1c(C(=O)c2ccc(Br)cc2)noc1=O | Not Active

Tested on: not listed separately
Assay: Negative chronotropic activity in guinea pig spontaneously beating right atrium assessed as decrease in atrial rate at 5 uM relative to control
Assay type: functional, Cavia porcellus, Cardiac atrium
Parameters: scale not given: the % may be the effect or the level left
Conditions: not given

SMILES | Activity
C=CCS/C=C(/C)n1c(C(=O)c2ccc(Cl)cc2)noc1=O | 6%

Tested on: not listed separately
Assay: Ratio of IC50 for L-type calcium channel in Wistar rat tail artery smooth muscle cells to EC50 for negative inotropic activity in guinea pig left atrium
Parameters: species or system Cardiac atrium
Conditions: not given

SMILES | Ratio IC50
CC1=CSC(O)(c2ccc(Br)cc2)c2noc(=O)n21 (centres undefined) | 100
CS/C=C(/C)n1c(C(=O)c2ccc(Br)cc2)noc1=O | 60

Tested on: Heart
Assay: Effect on cardiac activity in guinea pig spontaneously beating heart assessed as change in left ventricular pressure at 1 uM relative to control
Assay type: functional, Cavia porcellus
Conditions: not given
How it was run: as §1

SMILES | Activity
CCOC1(c2ccc(Br)cc2)SC=C(C)n2c1noc2=O (centres undefined) | -3%
C/C(=C/[S][Ag])n1c(C(=O)c2ccc(Br)cc2)coc1=O | 0%

Tested on: not listed separately
Assay: Negative chronotropic activity in guinea pig spontaneously beating right atrium assessed as decrease in atrial rate at 10 uM relative to control
Assay type: functional, Cavia porcellus, Cardiac atrium
Parameters: scale not given: the % may be the effect or the level left
Conditions: not given
How it was run: as §2

SMILES | Activity
CCOC1(c2ccc(Br)cc2)SC=C(C)n2c1noc2=O (centres undefined) | 5%
C/C(=C/Sc1sc([N+](=O)[O-])cc1[N+](=O)[O-])n1c(C(=O)c2ccc(Br)cc2)noc1=O | 27%
CS/C=C(/C)n1c(C(=O)c2ccc(Br)cc2)noc1=O | 2%

Tested on: not listed separately
Assay: Negative chronotropic activity in guinea pig spontaneously beating right atrium assessed as decrease in atrial rate at 1 uM relative to control
Assay type: functional, Cavia porcellus, Cardiac atrium
Parameters: scale not given: the % may be the effect or the level left
Conditions: not given

SMILES | Activity
C/C(=C/[S][Ag])n1c(C(=O)c2ccc(Br)cc2)coc1=O | 18%

Tested on: Heart
Assay: Effect on cardiac activity in guinea pig spontaneously beating heart assessed as change in coronary perfusion pressure at 1 uM relative to control
Assay type: functional, Cavia porcellus
Conditions: not given
How it was run: as §1

SMILES | Activity
CCOC1(c2ccc(Br)cc2)SC=C(C)n2c1noc2=O (centres undefined) | -9%
C/C(=C/[S][Ag])n1c(C(=O)c2ccc(Br)cc2)coc1=O | -3%

Tested on: Aorta
Assay: Vasorelaxant activity in potassium-depolarized guinea pig thoracic aorta assessed as inhibition of calcium-induced contraction at 100 uM
Assay type: functional, Cavia porcellus
Parameters: scale not given: the % may be the effect or the level left
Conditions: not given

SMILES | Activity
CCCS/C=C(/C)n1c(C(=O)c2ccc(Cl)cc2)noc1=O | 15%
CCCCCCCCCS/C=C(/C)n1c(C(=O)c2ccc(Br)cc2)noc1=O | 12%
C/C(=C/SCC(C)C)n1c(C(=O)c2ccc(Br)cc2)noc1=O | 24%
C=CCS/C=C(/C)n1c(C(=O)c2ccc(Cl)cc2)noc1=O | 23%
C/C(=C/[S+](C)[O-])n1c(C(=O)c2ccc(Cl)cc2)noc1=O (centres undefined) | 7%
CCCCCCCCCS/C=C(/C)n1c(C(=O)c2ccc(Cl)cc2)noc1=O | 5%
C/C(=C/[S][Ag])n1c(C(=O)c2ccc(Br)cc2)coc1=O | 26%
CS/C=C(/C)n1c(C(=O)c2ccc(Br)cc2)noc1=O | 10%

Tested on: not listed separately
Assay: Negative inotropic activity in guinea pig left atrium assessed as decrease in atrial tension at 100 uM relative to control
Assay type: functional, Cavia porcellus, Cardiac atrium
Parameters: scale not given: the % may be the effect or the level left
Conditions: not given
How it was run: as §2

SMILES | Activity
CCCS/C=C(/C)n1c(C(=O)c2ccc(Cl)cc2)noc1=O | 84%
CCCCCCCCCS/C=C(/C)n1c(C(=O)c2ccc(Br)cc2)noc1=O | 84%
C/C(=C/SCC(C)C)n1c(C(=O)c2ccc(Br)cc2)noc1=O | 88%
C=CCS/C=C(/C)n1c(C(=O)c2ccc(Cl)cc2)noc1=O | 70%
